# Assay outcomes as filed in PubChem.
# hERG rescue: hERG (human) protection from proarrhythmic block | CHO-hERG, FluxOR thallium flux, dofetilide IC70 present | activation (rescue from dofetilide block), less the hit threshold, % at 10 µM | hit rate 0.51% among 310,000 | AID 1511;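 active = activation above the mean of controls blocked by dofetilide plus 5 SD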;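 also: thallium influx through hERG after potassium depolarization seen as dye fluorescence rise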
# KCNQ1 inh: blocks the human KCNQ1 potassium channel. P51787. CHO-K1 KCNQ1, FluxOR thallium flux fluorescence; hits give high values. B-score at 10 µM. hit rate 1.3% among 310,000. AID 2642;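 active = compounds whose thallium flux B-score, printed positive for inhibition, exceeds three library SD while starting fluorescence stays within three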;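 also: channel opened by potassium depolarization with thallium stimulus after 20 min compound exposure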
# Cl transport mod: modulates chloride dependent transport by human KCC2; hit rate 2.2% among 190,000; Q9H2X9; KCC2 cells, thallium flux FluoZin-2 fluorescence; B-score of Tl+ flux slope (higher = more flux/activation; lower = inhibition) at 10 µM; AID 1456;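 active = thallium flux slope and its plate-corrected score both differing from the plate sample mean at a set confidence after two filtering rounds, in either direction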;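 also: slope of fluorescence scaled to starting intensity during 10 to 20 s after thallium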
# Target sequence (Q9H2X9 whole entry, looked up): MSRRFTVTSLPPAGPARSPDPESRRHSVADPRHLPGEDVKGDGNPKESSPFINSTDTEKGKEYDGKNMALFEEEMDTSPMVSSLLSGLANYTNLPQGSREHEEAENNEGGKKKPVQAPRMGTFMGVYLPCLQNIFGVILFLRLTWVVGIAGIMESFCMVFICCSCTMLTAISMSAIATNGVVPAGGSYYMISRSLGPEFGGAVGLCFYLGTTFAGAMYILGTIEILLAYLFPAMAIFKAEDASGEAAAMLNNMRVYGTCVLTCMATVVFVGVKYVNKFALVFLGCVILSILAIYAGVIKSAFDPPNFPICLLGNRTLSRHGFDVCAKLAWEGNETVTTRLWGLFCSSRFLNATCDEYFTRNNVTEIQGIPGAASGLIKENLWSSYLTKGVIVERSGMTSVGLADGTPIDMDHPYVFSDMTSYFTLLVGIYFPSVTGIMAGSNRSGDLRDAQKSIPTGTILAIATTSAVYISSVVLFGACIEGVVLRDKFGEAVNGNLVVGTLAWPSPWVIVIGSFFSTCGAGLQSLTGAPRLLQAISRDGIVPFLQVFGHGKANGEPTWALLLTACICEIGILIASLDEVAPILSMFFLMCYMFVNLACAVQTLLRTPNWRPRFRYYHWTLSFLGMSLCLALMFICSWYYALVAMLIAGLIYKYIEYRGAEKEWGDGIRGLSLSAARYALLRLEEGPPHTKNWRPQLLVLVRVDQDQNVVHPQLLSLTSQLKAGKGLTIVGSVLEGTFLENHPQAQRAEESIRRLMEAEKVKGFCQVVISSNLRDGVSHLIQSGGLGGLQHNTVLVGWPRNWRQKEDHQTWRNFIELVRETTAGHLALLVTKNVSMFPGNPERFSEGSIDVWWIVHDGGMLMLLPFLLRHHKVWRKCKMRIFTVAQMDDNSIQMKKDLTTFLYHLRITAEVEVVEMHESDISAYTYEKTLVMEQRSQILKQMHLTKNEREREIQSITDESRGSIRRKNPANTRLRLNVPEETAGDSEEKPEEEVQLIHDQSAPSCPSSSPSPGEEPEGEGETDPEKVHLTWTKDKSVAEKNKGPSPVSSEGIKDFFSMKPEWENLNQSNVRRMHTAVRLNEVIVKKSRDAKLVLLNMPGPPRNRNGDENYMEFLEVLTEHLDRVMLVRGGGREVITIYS
# KCNQ1 pot: human KCNQ1 channel potentiation or activation; CHO-K1 KCNQ1, thallium flux FluxOR fluorescence; hits give high values; B-score at 10 µM; hit rate 0.35% among 310,000;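 active = fluorescence ratio B-score, a plate-corrected score, at least three library SD, with initial intensity B-score within 5 SD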
#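 Assay system: stable KCNQ1 CHO-K1 line; medium: assay buffer, equal DMSO in all wells; timing: 90 min dye loading and 20 min compound exposure, both at room temperature; technique: kinetic FluxOR thallium fluorescence, 10-s 1-Hz baseline, 110-s post-stimulus read; read-out basis: B score of baseline-normalized fluorescence ratio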
# AI-2 QS modul: Vibrio harveyi AI-2 quorum sensing modulation; hit rate 0.4% among 300,000; Vibrio harveyi JMH597 AI-2 luminescence/OD600 ratio, 9 h; hits give low values; strain lacks LuxN and CqsS sensors; 0 = neutral-control median; activity change, % at 7.5 µM; in the data active = activity change below about -75%, passing the limit was not always enough;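 also: luminescence divided by OD600 gain over 9 h not by final OD600 alone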
# Mot1-301 SUMO: blocks SUMOylation pathway, rescuing yeast Mot1-301 growth; hit rate 1% among 320,000; S. cerevisiae Mot1-301 growth rescue, ATP luminescence, 38.5C; percent above DMSO median, 100 means doubled; growth rescue, % at 18.8 µM;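 active = every valid replicate shows activation above 250% relative to neutral control wells; inactive = the rest, any valid replicate at or below 250%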;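 also: OY570 slx delta 5 strain wells were the positive control but not used for scaling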
# The depositor's hits bear a star; i = inactive; . = no result given. Most compounds without a hit are left out; they make up all but 4.2% or so of the library.
SMILES,hERG rescue,KCNQ1 inh,Cl transport mod,KCNQ1 pot,AI-2 QS modul,Mot1-301 SUMO
CC(=O)C(Sc1nn(C)c(=S)s1)C(=O)Nc1ccccc1 (stereo not drawn),-16,i,.,i,23,-8
OC[C@H]1O[C@H](OC[C@H]2OC(O)[C@H](O)[C@@H](O)[C@@H]2O)[C@H](O)[C@@H](O)[C@@H]1O (stereo partly drawn),.,.,.,.,.,6
O=C(CN(CCc1ccccc1)Cc1ccccc1)Oc1ccccc1P(=O)(O)O,-8,i,.,i,17,196
Cc1ccc([N+](=O)[O-])cc1N=Nc1c(-c2ccc([N+](=O)[O-])cc2)[nH]n(C(N)=S)c1=O,-25,7*,-2.1,i,10,.
O=C(NCCc1ccccc1)C(=O)c1c[nH]c2ccccc12,-10,i,.,i,-39,4
O=C(O)CSCC(=O)N(Cc1ccccc1)c1nc(-c2ccccc2)c(-c2ccccc2)s1,-13,8*,.,i,25,-3
CCCOc1cccc(C(=O)NC(=S)Nc2cccc(C(F)(F)F)c2)c1,-3,i,11*,i,21,-18
Cc1oc(-c2ccccc2F)nc1CS(=O)(=O)CC(=O)NCCCN1CC(C)CC(C)C1 (stereo not drawn),-6,i,.,i,5,12
O=C(OC(c1ccccc1)c1nccc2ccccc12)c1cccc([N+](=O)[O-])c1 (stereo not drawn),-12,7*,-0.74,i,20,271
Cc1cccc(OC(=O)NCCOC(=O)N(O)c2ccc(Cl)cc2)c1,-10,6*,0.75,i,1,15
Cn1c(=NC(=O)CCS(=O)(=O)c2ccccc2)sc2cc(F)ccc21,-12,i,.,i,5,.
O=C(NN1C(=O)C2C(c3ccccc3)C=CC(c3ccccc3)C2C1=O)c1cccc(Br)c1 (stereo not drawn),11*,i,-0.53,i,24,-11
Cc1cc(C)c(S(=O)(=O)N2CCN(c3ccc([N+](=O)[O-])c(NCc4ccco4)c3)CC2)c(C)c1,4.7*,i,.,i,11,-7
O=C(NC(=S)Nc1ccccc1C(=O)O)c1cncc(Br)c1,-3,i,.,i,-1,-1
Cc1ccc(Cn2nnc3c(=O)n(CC(=O)OCc4ccccc4)cnc32)cc1,-10,i,-1.8,i,19,315
O=[N+]([O-])c1ccc(Cl)c(S(=O)(=O)/N=C(/c2ccccc2)N2CCOCC2)c1,-5,i,0.91,i,9,-2
Cc1ccc(C2CC2C(=O)NNC(=S)Nc2cccc(Cl)c2)cc1 (stereo not drawn),-22,6*,0.84,i,33,29
Cc1nnnn1/C(=C\c1ccccc1)C(=O)OCC(=O)Nc1ccc(Cl)cc1F,-13,i,.,7*,20,-19
O=C(NNC(=O)c1ccc(-c2ccc([N+](=O)[O-])cc2)o1)c1ccncc1,.,.,.,.,.,18
Cc1ccc(-c2nnn(CC(=O)NCCc3ccc4c(c3)OCO4)n2)o1,-6,i,-0.3,i,14,329*
CC(C)c1ccccc1NC(=O)CSc1n[nH]c(=O)n1C1CC1,.,.,.,.,.,-4
Cc1nc(NC(=S)NC(=O)COc2ccccc2Cl)ccc1Br,-9,i,0.92,i,17,1
O=C(Nc1cc(C(F)(F)F)ccc1Cl)C(NCc1ccccc1)c1ccccc1 (stereo not drawn),-21,11*,0.42,i,37,3
COCCNC(=O)CN(C(=O)c1ccc(N2CCCC2)nc1)c1ccccc1,5.1*,i,-2.7,i,6,2
CSc1nc2c(c(=O)[nH]1)C(c1ccc(Cl)cc1)CC(=O)N2 (stereo not drawn),3,i,-1.4,i,3,-7
SMILES,hERG rescue,KCNQ1 inh,Cl transport mod,KCNQ1 pot,AI-2 QS modul,Mot1-301 SUMO
COc1ccc(-[n+]2c(C)cc(/C=C3\Sc4ccccc4N3C)cc2C)cc1,-46,23*,i,i,-11,8
Cc1ccc(C)c(C(=O)COC(=O)c2ccccc2N2C(=O)C3C4CCC(C4)C3C2=O)c1 (stereo not drawn),-13,i,.,i,33,357
O=C(C1CCCN(C2CC(=O)N(c3ccc(Cl)cc3)C2=O)C1)N1CCCC1 (stereo not drawn),-9,i,.,i,72,266*
COc1ccc(NC(=S)NCCC(c2ccccc2)c2ccccc2)c(OC)c1,-11,i,.,29*,15,-1
CC(C)n1cc(CNC(=O)C2CCC(=O)N(Cc3ccccc3F)C2)cn1 (stereo not drawn),-5,i,.,i,21,324*
Cc1cc(C)c(CSc2nnnn2-c2ccc(C(=O)O)cc2)c(C)c1,-1,i,.,i,15,581*
CCOc1ccc(OCc2cccc(C(=O)Nc3ccc(CN4CCCCC4)cc3)c2)cc1,-22,6*,0.7,i,10,9
COc1ccc(CC2CC(=O)N(c3ccc(C)cc3)C2=O)cc1 (stereo not drawn),-10,i,.,i,20,-11
COCCNC(=O)C(c1ccc(C)o1)N(Cc1ccc(OC)cc1)C(=O)Cn1nnc2ccccc21 (stereo not drawn),6.5*,i,1.6,i,0,9
CCN1CC=C2C(C1)C(c1ccc(Cl)s1)C(C#N)=C(N)C2(C#N)C#N (stereo not drawn),-20,11*,i,i,14,43
O=C(CCNc1ccc(Cc2ccncc2)cc1)c1cccc([N+](=O)[O-])c1,-12,i,-0.7,i,29,9
O=C(c1ccc(F)cc1F)N1CCN(c2n[nH]c(=O)[nH]c2=O)CC1,-11,i,0.017,i,16,2
CCOC(=O)c1ccccc1NC(=O)N[C@@H](C)C(=O)OC,2,i,-3.4*,i,18,-21
CC(C)S(=O)(=O)c1cnc(-c2cccnc2)nc1N,-6,i,0.24,i,22,-2
O=C(NC1CCCCC1)C1CC(=O)N(Cc2ccccc2)C1 (stereo not drawn),-7,i,.,i,8,-17
O=C(N/N=C\c1c(O)ccc2ccccc12)c1ccc(S(=O)(=O)N2CCCCC2)cc1,-15,6*,i,i,24,3
COc1ccc(NC(=O)C(=O)NNC(=O)c2ccc(Cl)cc2Cl)cc1,4.7*,i,.,62*,13,-9
CC[C@@H](C)[C@H](CN[C@H](CNC)C(C)C)NC[C@@H](C)c1ccc(CC(C)C)cc1,-29,8*,.,i,13,-5
CCCCC(=O)Nc1ccc(C(=O)NNC(=O)c2ccco2)cc1,0,i,0.4,i,12,8
Cc1ccccc1NC(=O)c1nc(S(C)(=O)=O)ncc1Cl,-20,i,.,i,.,-15
Cc1cc(C)nc(NC(=O)c2cc(-c3ccc(C)s3)nc3ccccc23)c1,-5,6*,-1.6,i,18,-14
Cc1ccc(C)c(S(=O)(=O)NC(Cc2c[nH]c3ccccc23)C(=O)O)c1 (stereo not drawn),-4,i,0.057,i,10,-3
